Assay results of several laboratories.
Each line is one published result; the experiments were not run side by side.
Target: 3-phosphoinositide-dependent protein kinase 1 (PDPK1, Homo sapiens, UniProt O15530)
One construct used (O15530 1-556): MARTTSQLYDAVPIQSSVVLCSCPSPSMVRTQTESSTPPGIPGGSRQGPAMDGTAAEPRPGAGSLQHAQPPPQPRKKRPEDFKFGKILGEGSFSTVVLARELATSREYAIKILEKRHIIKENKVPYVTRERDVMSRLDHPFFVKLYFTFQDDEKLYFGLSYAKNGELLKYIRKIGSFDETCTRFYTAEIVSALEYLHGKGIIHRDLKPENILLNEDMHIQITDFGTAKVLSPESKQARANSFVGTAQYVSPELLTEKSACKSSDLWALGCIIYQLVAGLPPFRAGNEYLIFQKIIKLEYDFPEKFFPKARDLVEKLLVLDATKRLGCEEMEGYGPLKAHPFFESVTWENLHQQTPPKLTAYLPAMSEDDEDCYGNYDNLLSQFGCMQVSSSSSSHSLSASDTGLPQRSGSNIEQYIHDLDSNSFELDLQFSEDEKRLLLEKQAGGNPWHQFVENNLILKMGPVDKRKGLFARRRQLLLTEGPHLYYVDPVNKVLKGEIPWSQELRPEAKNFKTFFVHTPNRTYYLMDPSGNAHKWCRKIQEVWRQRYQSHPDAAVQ

O=C(NCCCN1CCOCC1)c1ccc(Nc2ncc(Cl)c(-c3ccc(Cl)s3)n2)cc1 has a remaining binding of 100% (binding, competition with immobilised ligand; 1 µM).
With Cc1ccc(NC(=O)c2ccc(CN3CCN(C)CC3)cc2)cc1Nc1nccc(-c2cccnc2)n1 the remaining binding was 100% (cell-free assay, competition with immobilised ligand; 0.1 µM).
The remaining binding of CC1CCCN1c1nccc(-c2cnn3ncccc23)n1 (stereo not drawn) is reported as 89% (binding; 1 µM).
With COc1cc2ncnc(Nc3ccc(F)c(Cl)c3)c2cc1OCCCN1CCOCC1 the remaining binding was 100% (cell-free assay, competition with immobilised ligand; 0.1 µM).
C=CC(=O)N1CCC(C(=O)NCC(=O)N2CCN(c3nc(-c4cnc(N)nc4C(F)F)nc(N4CCOCC4)n3)CC2)CC1 gave a remaining binding of 93% (binding, competition with immobilised ligand; 1 µM).
With CN(c1nccc(-c2cnn3ncccc23)n1)C1CC1 the remaining binding was 100% (binding; 1 µM).
With CCN(CC)CCNC(=O)c1c(C)[nH]c(/C=C2\C(=O)Nc3ccc(F)cc32)c1C the remaining binding was 39% (cell-free assay, competition with immobilised ligand; 10 µM).
The remaining binding of Cc1cnn2ncc(-c3ccnc(N(C)C)n3)c2c1 is reported as 100% (binding; 1 µM).
O=C(c1ccc(Nc2nccc(-c3cc4ccccc4s3)n2)cc1)N1CCC(N2CCCC2)CC1 gave a remaining binding of 100% (binding, competition with immobilised ligand; 1 µM).
C[C@H]1CCN(c2nccc(-c3cnn4ncccc34)n2)C1 gave a remaining binding of 100% (binding; 1 µM).
For C[C@@H]1CN(c2ccc3ncc(-c4ccc5[nH]nc(C6CC6)c5c4)n3n2)C[C@H](C)O1, the remaining binding was 100% (binding, competition with immobilised ligand; 50 nM).
Cc1nc(Nc2ncc(C(=O)Nc3c(C)cccc3Cl)s2)cc(N2CCN(CCO)CC2)n1 gave a remaining binding of 100% (cell-free assay, competition with immobilised ligand; 0.1 µM).
COc1ccnn2ncc(-c3ccnc(N(C)C)n3)c12 has a remaining binding of 100% (binding; 1 µM).
Nc1ncc2c(n1)-c1c([nH]c3ccc(C#CC4CC4)cc13)CCCC2 gave a remaining binding of 91% (binding, competition with immobilised ligand; 1 µM).
C[C@@]1(Cc2ccc(C#N)cc2)C(=O)N(c2cc(Cl)cc(Cl)c2)c2ncc(C(=O)NC3(c4nc(C5CCC5)no4)CC3)n21 has a remaining binding of 100% (cell-free assay, competition with immobilised ligand; 1 µM).
The remaining binding of O=C(NCC1CCOCC1)c1n[nH]cc1NC(=O)c1c(F)cccc1F is reported as 100% (binding, competition with immobilised ligand; 1 µM).
The remaining binding of CCN(CC)Cc1cc(Nc2ccnc3cc(Cl)ccc23)ccc1O is reported as 100% (cell-free assay, competition with immobilised ligand; 0.1 µM).
With CN(C)c1nccc(-c2cnc3ncccn23)n1 the remaining binding was 100% (binding; 1 µM).
Cc1c(-c2ccccc2)oc2c(C(=O)OCCN3CCCCC3)cccc2c1=O has a remaining binding of 100% (cell-free assay, competition with immobilised ligand; 0.1 µM).
The remaining binding of Cc1c(C(=O)O)cc(-c2ccc(C3CCNCC3)cc2)c2ccc(-c3ccc(C(F)(F)F)cc3)cc12 is reported as 100% (binding, competition with immobilised ligand; 1 µM).
For COc1cnc(Nc2cccc(S(N)(=O)=O)c2)nc1N1CCN(c2ccccc2)CC1, the remaining binding was 100% (binding, competition with immobilised ligand; 1 µM).
With Cn1cc(Cl)c2c(Oc3c(F)cc(Nc4cc(Cl)nc(N)n4)cc3F)ccnc21 the remaining binding was 61% (cell-free assay, competition with immobilised ligand; 0.1 µM).
With N[C@H]1CCN(c2nccc(-c3cnn4ncccc34)n2)C1 the remaining binding was 97% (binding; 1 µM).
With O=C(Nc1cccnn1)N1CCC(=Cc2cccc(Oc3ccc(C(F)(F)F)cn3)c2)CC1 the remaining binding was 85% (cell-free assay, competition with immobilised ligand; 1 µM).
CS(=O)(=O)CCNCc1ccc(-c2ccc3ncnc(Nc4ccc(OCc5cccc(F)c5)c(Cl)c4)c3c2)o1 has a remaining binding of 100% (cell-free assay, competition with immobilised ligand; 0.1 µM).
For CCCCN(CCCC)C(=O)CN1C[C@@H](c2cc(OC)c3c(c2)OCO3)[C@H](C(=O)O)[C@H]1CC(C)(C)CCC, the remaining binding was 77.3% (cell-free assay, competition with immobilised ligand; 1 µM).
For O=C(c1ccc(Nc2ncc(Cl)c(-c3ccc(Cl)s3)n2)cc1)N1CCC(N2CCCC2)CC1, the remaining binding was 82% (binding, competition with immobilised ligand; 1 µM).
COc1ccc2cc(OCC3(C(=O)O)CN(C(=O)c4ccc(F)cc4)C3)ccc2c1 has a remaining binding of 100% (cell-free assay, competition with immobilised ligand; 1 µM).
For COc1cnc(Nc2cccc(S(N)(=O)=O)c2)nc1N1CCN(c2ccccc2)C(=O)C1, the remaining binding was 100% (binding, competition with immobilised ligand; 1 µM).
With Cc1nc(Cc2cccc(C(F)(F)F)c2)sc1-c1ccc(C(N)=O)nc1 the remaining binding was 82% (cell-free assay, competition with immobilised ligand; 1 µM).
For c1cncc(-c2cccc(Nc3nccc(NC4CCCCC4)n3)c2)c1, the remaining binding was 100% (binding, competition with immobilised ligand; 10 µM).
CN1CC[C@H](c2c(O)cc(O)c3c(=O)cc(-c4ccccc4Cl)oc23)[C@H](O)C1 has a remaining binding of 100% (cell-free assay, competition with immobilised ligand; 0.1 µM).
With COc1ccc2c(c1)O[C@@H](c1ccc(OC)c(OC)c1)C[C@H]2NC(=O)C1(c2ccc3c(c2)OC(F)(F)O3)CC1 the remaining binding was 100% (cell-free assay, competition with immobilised ligand; 1 µM).
